# In ChEMBL document CHEMBL1153995, “Synthesis and biological evaluation of new enantiomerically pure azole derivatives as inhibitors of Mycobacterium tuberculosis” (2009):
# Test system: Mycobacterium tuberculosis
# Test: Antimycobacterial activity against Mycobacterium tuberculosis H37Rv ATCC 27294 after 21 to 28 days by two fold agar dilution method
# Assay type: functional
# Procedure, shortened: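 Stock kept on Löwenstein-Jensen slants. Twofold agar dilution in Middlebrook 7H11 agar with 10% OADC, compounds at 0.0312–64 µg/mL. Inoculum grown in Middlebrook 7H9 with 10% ADC, suspension at 1.5 × 10⁵ cfu/mL, final 1.5 × 10³ per well. Incubated 21–28 days. MIC read as lowest concentration completely inhibiting visible growth.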
row,SMILES,MIC
1,Brc1ccc([C@@H](c2cn(-c3ccccc3)nn2)n2ccnc2)cc1,32 µg/mL
2,Brc1ccc([C@H](c2cn(-c3ccccc3)nn2)n2ccnc2)cc1,32 µg/mL
3,NNC(=O)c1ccncc1 [ISONIAZID],0.2 µg/mL
4,Brc1ccc([C@H](c2cn(Cc3ccccc3)nn2)n2ccnc2)cc1,16 µg/mL
5,Fc1ccc([C@H](c2cn(-c3ccccc3)nn2)n2ccnc2)cc1,32 µg/mL
6,Clc1ccc(Cn2cc([C@H](c3ccc(Cl)cc3)n3ccnc3)nn2)cc1,32 µg/mL
7,Clc1ccc(COC(Cn2ccnc2)c2ccc(Cl)cc2Cl)cc1 (stereo not drawn) [ECONAZOLE],12.5 µg/mL
8,Fc1ccc([C@@H](c2cn(-c3ccccc3)nn2)n2ccnc2)cc1,32 µg/mL
9,Clc1ccccc1C(c1ccccc1)(c1ccccc1)n1ccnc1 [CLOTRIMAZOLE],20.4 µg/mL
10,Clc1ccc(Cn2cc([C@@H](c3ccc(Cl)cc3)n3ccnc3)nn2)cc1,32 µg/mL
11,Fc1ccc([C@@H](c2cn(Cc3ccccc3)nn2)n2ccnc2)cc1,64 µg/mL
12,Brc1ccc([C@@H](c2cn(Cc3ccccc3)nn2)n2ccnc2)cc1,32 µg/mL
13,Fc1ccc([C@H](c2cn(Cc3ccccc3)nn2)n2ccnc2)cc1,64 µg/mL
